From PMC10339703 (Clinical and Translational Science, 2023)
Entries after “also recorded” stand apart in the source; their conditions may differ.

Tested on: healthy subjects
Experiment: Safety and tolerability
Assay type: in vivo, human
Conditions: for subjects with ADRs, percentage: SAD
In short: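 Randomized, double-blind, placebo-controlled (6:2, n = 8/cohort) single oral doses in healthy adults after ≥10 h fast, with sentinel pair observed 24 h first. TEAEs were graded by nature, incidence, severity, seriousness and outcome, coded in MedDRA 23.0. ADR: any AE whose causality to test compound could not be ruled out. Labs, vital signs, examinations and 12-lead ECGs were also monitored.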

[1] = SAD study, all subjects who received bersiporocin

O[C@H]1CCCN[C@@H]1CCCn1cnc2c(Cl)c(Cl)ccc21 [Bersiporocin]
Subjects with ADRs, n (%) (SAD single 300 mg capsule): 4 (66.7)
Tachycardia (ADR), subjects n (%) (SAD single 300 mg capsule): 0
Vertigo (ADR), subjects n (%) (SAD single 300 mg capsule): 0
Vomiting (ADR), number of events (SAD single 300 mg capsule): 3
Vomiting (ADR), subjects n (%) (SAD single 300 mg capsule): 3 (50.0)
ADRs, number of events (SAD single 500 mg tablet): 23
Abdominal discomfort (ADR), subjects n (%) (SAD single 500 mg tablet): 0
Abdominal distension (ADR), subjects n (%) (SAD single 500 mg tablet): 0
Abdominal pain (ADR), number of events (SAD single 500 mg tablet): 1
Abdominal pain (ADR), subjects n (%) (SAD single 500 mg tablet): 1 (16.7)
Abdominal pain upper (ADR), number of events (SAD single 500 mg tablet): 1
Abdominal pain upper (ADR), subjects n (%) (SAD single 500 mg tablet): 1 (16.7)
Constipation (ADR), number of events (SAD single 500 mg tablet): 1
Constipation (ADR), subjects n (%) (SAD single 500 mg tablet): 1 (16.7)
Decreased appetite (ADR), number of events (SAD single 500 mg tablet): 1
Decreased appetite (ADR), subjects n (%) (SAD single 500 mg tablet): 1 (16.7)
Diarrhea (ADR), number of events (SAD single 500 mg tablet): 4
Diarrhea (ADR), subjects n (%) (SAD single 500 mg tablet): 4 (66.7)
Dysgeusia (ADR), subjects n (%) (SAD single 500 mg tablet): 0
Epigastric discomfort (ADR), number of events (SAD single 500 mg tablet): 1
Epigastric discomfort (ADR), subjects n (%) (SAD single 500 mg tablet): 1 (16.7)
Gastroesophageal reflux disease (ADR), subjects n (%) (SAD single 500 mg tablet): 0
Headache (ADR), number of events (SAD single 500 mg tablet): 2
Headache (ADR), subjects n (%) (SAD single 500 mg tablet): 2 (33.3)
Hypersensitivity (ADR), number of events (SAD single 500 mg tablet): 1
Hypersensitivity (ADR), subjects n (%) (SAD single 500 mg tablet): 1 (16.7)
Hypotension (ADR), number of events (SAD single 500 mg tablet): 1
Hypotension (ADR), subjects n (%) (SAD single 500 mg tablet): 1 (16.7)
Malaise (ADR), subjects n (%) (SAD single 500 mg tablet): 0
Nausea (ADR), number of events (SAD single 500 mg tablet): 5
Nausea (ADR), subjects n (%) (SAD single 500 mg tablet): 5 (83.3)
Neutropenia (ADR), subjects n (%) (SAD single 500 mg tablet): 0
Oropharyngeal pain (ADR), number of events (SAD single 500 mg tablet): 1
Oropharyngeal pain (ADR), subjects n (%) (SAD single 500 mg tablet): 1 (16.7)
Photosensitivity reaction (ADR), subjects n (%) (SAD single 500 mg tablet): 0
Subjects with ADRs, n (%) (SAD single 500 mg tablet): 6 (100)
Tachycardia (ADR), number of events (SAD single 500 mg tablet): 1
Tachycardia (ADR), subjects n (%) (SAD single 500 mg tablet): 1 (16.7)
Vertigo (ADR), number of events (SAD single 500 mg tablet): 1
Vertigo (ADR), subjects n (%) (SAD single 500 mg tablet): 1 (16.7)
Vomiting (ADR), number of events (SAD single 500 mg tablet): 2
Vomiting (ADR), subjects n (%) (SAD single 500 mg tablet): 2 (33.3)
ADRs, number of events (SAD single 600 mg capsule): 15
Abdominal discomfort (ADR), number of events (SAD single 600 mg capsule): 1
Abdominal discomfort (ADR), subjects n (%) (SAD single 600 mg capsule): 1 (16.7)
Abdominal distension (ADR), subjects n (%) (SAD single 600 mg capsule): 0
Abdominal pain (ADR), subjects n (%) (SAD single 600 mg capsule): 0
Abdominal pain upper (ADR), subjects n (%) (SAD single 600 mg capsule): 0
Constipation (ADR), subjects n (%) (SAD single 600 mg capsule): 0
Decreased appetite (ADR), subjects n (%) (SAD single 600 mg capsule): 0
Diarrhea (ADR), number of events (SAD single 600 mg capsule): 2
Diarrhea (ADR), subjects n (%) (SAD single 600 mg capsule): 2 (33.3)
Dysgeusia (ADR), subjects n (%) (SAD single 600 mg capsule): 0
Epigastric discomfort (ADR), subjects n (%) (SAD single 600 mg capsule): 0
Gastroesophageal reflux disease (ADR), subjects n (%) (SAD single 600 mg capsule): 0
Headache (ADR), number of events (SAD single 600 mg capsule): 1
Headache (ADR), subjects n (%) (SAD single 600 mg capsule): 1 (16.7)
Hypersensitivity (ADR), subjects n (%) (SAD single 600 mg capsule): 0
Hypotension (ADR), subjects n (%) (SAD single 600 mg capsule): 0
Malaise (ADR), subjects n (%) (SAD single 600 mg capsule): 0
Nausea (ADR), number of events (SAD single 600 mg capsule): 6
Nausea (ADR), subjects n (%) (SAD single 600 mg capsule): 5 (83.3)
Neutropenia (ADR), subjects n (%) (SAD single 600 mg capsule): 0
Oropharyngeal pain (ADR), subjects n (%) (SAD single 600 mg capsule): 0
Photosensitivity reaction (ADR), number of events (SAD single 600 mg capsule): 1
Photosensitivity reaction (ADR), subjects n (%) (SAD single 600 mg capsule): 1 (16.7)
Subjects with ADRs, n (%) (SAD single 600 mg capsule): 5 (83.3)
Tachycardia (ADR), subjects n (%) (SAD single 600 mg capsule): 0
Vertigo (ADR), subjects n (%) (SAD single 600 mg capsule): 0
Vomiting (ADR), number of events (SAD single 600 mg capsule): 4
Vomiting (ADR), subjects n (%) (SAD single 600 mg capsule): 4 (66.7)
subjects with nausea and vomiting, percentage (SAD starting dose group (100 mg, 150 mL solution)): 83.3%
ADRs, number of events [1]: 68
TEAEs, number of events [1]: 90
subjects with TEAEs, number [1]: 23
subjects with TEAEs, percentage [1]: 77%
subjects with ADRs, percentage (capsule group (after formulation change)): 50%
subjects with ADRs, percentage (solution group): 83%
severe, life‐threatening, or fatal ADRs (across the study (SAD and MAD)): no severe, life‐threatening, or fatal ADRs
severity of most ADRs (across the study (SAD and MAD)): mild in severity
severe or serious adverse events (single oral dose up to 600 mg and multiple oral doses up to 200 mg twice daily for 14 days): No severe or serious adverse events were observed; also recorded: No severe or serious AEs were observed
